HNF4A DNA FP: change in binding of human HNF4 alpha to DNA | HNF4a-FITC DNA binding, fluorescence polarization, 1 h | hit rate 0.3% among 360,000 | P41235 | AID 1224865 | activity change, % at 10 µM; in the data active means activity change above about 30%, passing the limit was not always enough
IDE cell activ: boosts human insulin-degrading enzyme activity in HEK cells; FAbeta-B cleavage, fluorescence polarization; 0% vehicle, 100% cell-free pure enzyme wells; activation, % at 5.96 µM; hit rate 0.073% among 340,000;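 active means activation above the mean of all tested compounds plus 3 SD, set per screening campaign, cut at about 17% in these data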
TPT1 inh: C. albicans TPT1 enzyme inhibition | recombinant caTPT1, FP RNA substrate dephosphorylation | inhibition, % at 5 µM | hit rate 0.81% among 300,000 | AID 1962;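 active means inhibition above the mean of all tested compounds plus 3 SD, set per screening campaign, cut at about 24% in these data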;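 further: plate controls were DMSO alone for no effect and ferristatin control at 100 nM for full effect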
CSN inh: inhibitors of human CSN-mediated cullin deneddylation; Purified CSN, SCF-Nedd8-OG deneddylation, fluorescence polarization; inhibition, % at 12.5 µM; AID 651999; hit rate 0.38% among 360,000;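 active means pattern-corrected inhibition above about 35%, with an unprinted fluorescence ratio check between 0.5 and 1.5, limit read from the data, passing the limit was not always enough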;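 further: 0% = enzyme with substrate and 100% = substrate without enzyme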
Target sequence (Q92905 whole entry, looked up, one chain of several): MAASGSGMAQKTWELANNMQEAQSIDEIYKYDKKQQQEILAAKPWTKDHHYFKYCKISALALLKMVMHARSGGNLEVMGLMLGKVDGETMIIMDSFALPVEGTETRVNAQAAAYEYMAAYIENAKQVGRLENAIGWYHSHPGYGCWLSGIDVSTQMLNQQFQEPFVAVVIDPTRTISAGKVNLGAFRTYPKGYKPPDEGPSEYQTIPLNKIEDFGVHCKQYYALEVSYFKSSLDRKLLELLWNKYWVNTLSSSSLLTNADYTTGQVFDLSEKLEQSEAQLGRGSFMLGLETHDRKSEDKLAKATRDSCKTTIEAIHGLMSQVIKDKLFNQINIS
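Assay system: HEK293T-derived human Csn5 enzyme; quantity: 0.24 nM enzyme; medium: Tris/NaCl/DTT buffer, pH 7.5; also added: substrate SCFSkp2-Nedd8OG, 10 nM; doses: 12.5 µM compound; schedule: 90 min reaction at room temperature; signal: FP; read-out: % inhibition of substrate cleavage by Csn5; benchmarks: substrate-only high control, full reaction low control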
IDE inh: inhibitors of human insulin-degrading enzyme in cells | HEK cells, FAbetaB cleavage, fluorescence polarization | hit rate 0.41% among 320,000 | AID 434962 | inhibition, % at 5.59 µM;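 active means percent inhibition above the average of all tested compounds plus 3 SD, set per screening campaign, cut at about 16% in these data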;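 further: IDE supplied by intact live HEK cells; FP after avidin binding of uncleaved biotin substrate so inhibition keeps polarization high; 0% = DMSO wells and 100% = 60 µM reference IDE inhibitor Ii1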
Rpn11 inh: inhibitors of human proteasome Rpn11; human 26S proteasome, Ub4-pepOG fluorescence polarization; 20S core pre-blocked with epoxomicin; inhibition, % at 20 µM; hit rate 0.59% among 360,000; AID 588493;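 active means inhibition at 20 µM, scaled to each plate's controls, above about 33%, limit read from the data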
IDE inh confirm: confirmation of human insulin-degrading enzyme inhibitors in cells. shares compounds with IDE inh. HEK cells, FAbetaB cleavage, fluorescence polarization. inhibition, % at 5.59 µM. hit rate 51% among 1,200. AID 435028;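 active means mean inhibition across triplicate wells above the cutoff set by the earlier primary insulin-degrading enzyme screen, cut at about 16% in these data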;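 further: 0% = DMSO wells and 100% = 60 µM reference IDE inhibitor Ii1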
HEK cytotox: kills HEK cells in IDE inhibitor counter-screen. shares compounds with IDE inh. HEK293 cytotoxicity, ATP luminescence. inhibition, % at 5.59 µM. hit rate 28% among 1,200; in the data active means inhibition above about 22%;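 further: 0% = vehicle wells and 100% = reference cytotoxic drug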
* marks the source's active call; other numbers are inactive results; nt = not tested or not shown. Compounds with a hit are over-represented: about 1.7% of the library has one in this group of screens.

SMILES | HNF4A DNA FP | IDE cell activ | TPT1 inh | CSN inh | IDE inh | Rpn11 inh | IDE inh confirm | HEK cytotox
O=C(CNC(=O)c1ccccc1C(F)(F)F)N/N=C/c1cccs1 | -2 | 4 | -2 | 3 | -2 | -4 | nt | nt
CCCCNC(=O)COC(=O)c1c2c(nc3ccccc13)CCC2 | -11 | -3 | 0 | 5 | 3 | -3 | nt | nt
O=C(CN(C(=O)c1csnn1)c1ccc(Br)cc1)NC1CCCCC1 | 1 | 3 | -6 | 3 | 3 | 2 | nt | nt
CCOc1ccc(-c2c(C(=O)N/N=C/c3ccc(OC)cc3)nnn2-c2nonc2N)cc1 | 0 | 4 | 1 | -2 | 20* | -3 | 4 | 7
O=C(O)c1cc(Cl)n[nH]c1=O | 4 | nt | nt | 0 | nt | -4 | nt | nt
CC(C)(C)C(=O)c1c(N)[nH]c(C(=O)c2ccccc2)c1-c1ccc(C(F)(F)F)cc1 | 0 | nt | nt | 3 | nt | nt | nt | nt
C=CCn1c(O)c(N=NC(=S)Nc2ccc(OC)cc2)c2ccccc21 | 2 | 4 | 0 | -1 | 17* | 10 | -1 | 57*
O=C1Nc2ccccc2/C1=C/c1cnc(-c2ccccc2)[nH]1 | -20 | -32 | -31 | 6 | 32* | -7 | 30* | 9
COc1ccccc1C(=O)Nc1ccccc1SC(=O)c1ccccc1OC | 0 | -21 | 2 | 6 | 43* | -2 | 11 | 30*
COc1ccc(-c2cc3c(=O)n(CC(=O)Nc4cccc(Cl)c4)nc(C)n3n2)cc1 | 7 | 6 | -2 | 2 | 3 | -2 | nt | nt
O=C(NCc1ccccn1)c1c(-c2ccccc2)sc2ccccc12 | -3 | -2 | nt | 0 | 1 | 6 | nt | nt
CCOC(=O)C1CCCN(c2nc3ccccc3nc2NS(=O)(=O)c2ccc(C)cc2)C1 (stereo not given) | -2 | 7 | nt | 2 | 0 | 5 | nt | nt
C=CCC1=C/C(=C\c2c(N)n3nc(CC(=O)N4CCCC4)sc3nc2=O)C=C(OC)C1=O | 16 | -116 | 20 | 34 | 26* | nt | 26* | 7
CN1CCN(C2=C(Cl)C(=O)C(c3cnc(N4CCCCC4)s3)=C(Cl)C2=O)CC1 | -1 | 3 | 0 | 11 | 23* | 11 | -3 | 119*
CCN1CCN(Cc2ccc(NC(=O)c3cc(NC(=O)N4CCNC4=O)cc(OC)c3)cc2C(F)(F)F)CC1 | 0 | -3 | 1 | -2 | -1 | 3 | nt | nt
CCCCC1(CC)SCC(=O)NC1=O (stereo not given) | 4 | 1 | nt | 2 | nt | -5 | nt | nt
O=S(=O)(Cc1ccco1)Cc1nc(-c2ccc(Cl)cc2)cs1 | 2 | nt | 0 | 1 | 6 | 5 | nt | nt
CCOc1ccc(Cl)cc1/C=N/NC(=O)CNC(=O)c1ccccc1 | -1 | -6 | -5 | -1 | 26* | -4 | 6 | 15
COc1ccc2[nH]c3c(N4CCC(O)(c5cccc(C(F)(F)F)c5)CC4)ncnc3c2c1 | 1 | -5 | -1 | 2 | 23* | 4 | 6 | 65*
CN(CC(=O)NC(=O)NCc1ccccc1)CC(=O)Nc1ccc(Cl)c(Cl)c1 | 5 | -2 | nt | -7 | 0 | 0 | nt | nt
Cc1ccc(S(=O)(=O)N2Cc3ccccc3CC2C(N)=O)cc1 (stereo not given) | -2 | nt | nt | 1 | nt | -2 | nt | nt
O=C(CSc1nnc(-c2ccc(Br)cc2)o1)N1CCN(C(=O)c2ccco2)CC1 | -4 | -15 | 2 | -2 | 17* | -1 | 9 | 6
Cc1csc2c(N3CCN(C(=O)NC(C)(C)C)CC3)ncnc12 | -2 | 0 | 0 | 3 | 1 | -4 | nt | nt
O=C1c2cccc3c(N4CCCCC4)ccc(c23)C(=O)N1c1ccccn1 | -2 | -7 | -20 | -5 | 75* | -3 | 109* | 21
CC(=O)N(C(C)=O)N1C(=O)c2cccc3c(N4CCOCC4)ccc(c23)C1=O | -16 | -1 | -2 | -42 | 17* | -19 | 6 | 19
O=S(=O)(c1cccc(NC(=S)N2CCN(c3ccccc3)CC2)c1)C(F)F | 4 | -21 | -4 | 8 | 19* | -11 | 4 | 7

Bioassay records deposited in PubChem by several laboratories.
